Published values pooled from the literature.
Lines come from different studies, so protocols differ. ≈ marks a conversion by molar mass, not a printed value.
Organism: Pseudomonas aeruginosa

`COc1cc(C=Nc2ccc(Cl)cc2Cl)ccc1O` gave an inhibition zone of 14.4 mm (microbial growth; disc diffusion; 2000 µg/mL; 24 h).
With `Cc1[nH]c(C(=O)Nc2ccc(C(=O)NCC(=O)O)cc2N2CC[C@@H](N)C2)c(Cl)c1Cl.Cl` the MIC was greater than 32 µg/mL (microbial growth; broth dilution; ATCC27853).
`COc1ccccc1C(=O)C#Cc1ccc(F)c(F)c1` has an activity vs control of 86% (microbial growth; absorbance; 10 µM; 24 h).
For `CC(C)(O/N=C(\C(=O)N[C@@H]1C(=O)N2C(C(=O)[O-])=C(C[n+]3ccccc3)CS[C@H]12)c1csc(N)n1)C(=O)O`, the MIC90 was 4 µg/mL (≈ 7.32 µM) (microbial growth; PAO1).
With `Cc1[nH]c(C(=O)Nc2ccc(C(=O)NCC(=O)O)cc2N2CCN(C(=O)OC(C)(C)C)CC2)c(Cl)c1Cl` the MIC was greater than 32 µg/mL (microbial growth; broth dilution; ATCC27853).
`COc1cc(C#CC(=O)CC(C)C)ccc1O` gave an activity vs control of 87% (microbial growth; absorbance; 100 µM; 24 h).
`Cc1ccccc1NC(=O)C=Cc1ccc(O)c(O)c1` has an MIC of 8 µg/mL (microbial growth; broth dilution; ATCC27853).
With `Cc1ccc(C(=O)C#Cc2ccc(F)c(F)c2)cc1` the activity vs control was 96% (microbial growth; absorbance; 100 µM; 24 h).
`C[C@@H](O)[C@H]1C(=O)N2C(C(=O)O)=C(S[C@@H]3CN[C@H](C(=O)N(C)C)C3)[C@H](C)[C@H]12` gave an MIC of less than 0.5 µg/mL (microbial growth; broth dilution; ATCC27853; 20 h).
For `Cc1[nH]c(C(=O)Nc2ccc(C(=O)NCc3n[nH]c(=O)o3)cc2N2CCN(C(=O)OC(C)(C)C)CC2)c(Cl)c1Cl`, the MIC was greater than 32 µg/mL (microbial growth; broth dilution; ATCC27853).
With `O=C(C=Cc1ccc(O)c(O)c1)OCc1ccccc1` the MIC was 8 µg/mL (microbial growth; broth dilution; ATCC27853).
`Cc1[nH]c(C(=O)Nc2ccc(C(=O)NCC(=O)O)cc2N2CC[C@@H](NC(=O)OC(C)(C)C)C2)c(Cl)c1Cl` has an MIC of greater than 32 µg/mL (microbial growth; broth dilution; ATCC27853).
`C[C@@H](O)[C@H]1C(=O)N2C(C(=O)O)=C(SCCN=CN)C[C@H]12` has an inhibition zone of 17 mm (microbial growth; disc diffusion; 2000 µg/mL; 24 h).
`CC1(C)S[C@@H]2[C@H](NC(=O)[C@H](N)c3ccccc3)C(=O)N2[C@H]1C(=O)O` has an MIC of 8 µg/mL (microbial growth; broth dilution; ATCC27853).
For `CCCC(=O)C#Cc1ccc(O)c(OC)c1`, the activity vs control was 94% (microbial growth; absorbance; 100 µM; 24 h).
`Cl.N[C@@H]1CCN(c2cc(C(=O)NCC(=O)O)ccc2NC(=O)c2cc(Br)c(Br)[nH]2)C1` has an MIC of greater than 32 µg/mL (microbial growth; broth dilution; ATCC27853).
With `COc1cc(C#C[C@H](O)CC(C)C)ccc1O` the activity vs control was 98% (microbial growth; absorbance; 100 µM; 24 h).
`CN[C@H](CC(C)C)C(=O)N[C@H]1C(=O)N[C@@H](CC(N)=O)C(=O)N[C@H]2C(=O)N[C@H]3C(=O)N[C@H](C(=O)N[C@H](C(=O)O)c4cc(O)cc(O)c4-c4cc3ccc4O)[C@H](O)c3ccc(c(Cl)c3)Oc3cc2cc(c3O[C@@H]2O[C@H](CO)[C@@H](O)[C@H](O)[C@H]2O[C@H]2C[C@](C)(N)[C@H](O)[C@H](C)O2)Oc2ccc(cc2Cl)[C@H]1O` gave an MBC of 1000 µg/mL (≈ 690 µM) (microbial killing; ATCC47085).
`O=C(C=Cc1ccc(O)c(O)c1)Oc1cccc2cccnc12` has an MIC of 4 µg/mL (microbial growth; broth dilution; ATCC27853).
`COc1cccc(C(=O)C#Cc2ccc(O)c(OC)c2)c1` has an activity vs control of 82% (microbial growth; absorbance; 100 µM; 24 h).
The inhibition zone of `COc1cc(C=Nc2ccc(C)cc2Cl)ccc1O` is reported as 12.7 mm (microbial growth; disc diffusion; 2000 µg/mL; 24 h).
With `COc1cc(C#CC(=O)c2ccc(C(F)(F)F)cc2)ccc1O` the activity vs control was 102% (microbial growth; absorbance; 10 µM; 24 h).
`Cc1[nH]c(C(=O)Nc2ccc(C(=O)NCC(=O)O)cc2N2CCNCC2)c(Cl)c1Cl.Cl` has an MIC of greater than 32 µg/mL (microbial growth; broth dilution; ATCC27853).
With `CC(C)NCC(COc1cccc2ccccc12)OC(=O)C=Cc1ccc(O)c(O)c1` (stereo not drawn) the MIC was 64 µg/mL (microbial growth; broth dilution; ATCC27853).
With `O=C(O)c1cn(C2CC2)c2cc(N3CCNCC3)c(F)cc2c1=O` the MIC was 2 µM (microbial growth; ATCC27853).
The activity vs control of `OC(C#Cc1ccc(F)c(F)c1)c1ccccc1Cl` (stereo not drawn) is reported as 97% (microbial growth; absorbance; 100 µM; 24 h).
The MIC of `CC(C)(C)OC(=O)N[C@@H]1CCN(c2cc(C(=O)NCC(=O)O)ccc2NC(=O)c2cc(Br)c(Br)[nH]2)C1` is reported as greater than 32 µg/mL (microbial growth; broth dilution; ATCC27853).
